The source of these data is ChEMBL document CHEMBL4190270, “Novel 4-arylaminoquinazoline derivatives with (E)-propen-1-yl moiety as potent EGFR inhibitors with enhanced antiproliferative activities against tumor cells” (Eur J Med Chem, 2017).

The source made the active and inactive calls. No cut-off for these calls is given here. Where only a bound is given, the exact number is not on record here.

One series has as its system NCI-H1975. The experiment in a line: Antiproliferative activity against human NCI-H1975 cells harboring EGFR L858R/T790M mutant after 72 hrs by MTT assay. It counts as functional, cell-based. The conditions noted are these: NCI-H1975, 72 h. (In general: Tetrazolium dyes change colour on reduction, which living cells bring about.)
The subject of series [1] is A549. The experiment in a line: Antiproliferative activity against human A549 cells harboring wild type EGFR/K-Ras mutant after 72 hrs by MTT assay. It counts as functional, cell-based. Particulars: A549, 72 h.
The next series concerns A-431. The experiment in a line: Antiproliferative activity against human A431 cells harboring wild type EGFR after 72 hrs by MTT assay. It counts as functional, cell-based. The conditions noted are these: A-431, 72 h. In outline: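 Cells grown in DMEM or 1640 with 10% FBS, penicillin/streptomycin and 2 mM L-glutamine, plated in 96 wells for 24 h at 37 °C under 5% CO2. Exposed to compound as an 8-point series, or to 0.5% DMSO, for 72 h. Then MTT (5 mg/ml) for 4 h, formazan dissolved in DMSO, absorbance read at 570 nm (630 nm reference). IC50 by nonlinear regression; mean ± SD of at least three independent experiments.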

The next series has as its system SW480. The experiment in a line: Antiproliferative activity against human SW480 cells harboring wild type EGFR after 72 hrs by MTT assay. The conditions noted are these: SW480, 72 h. It counts as functional, cell-based.
For series [2], the target named is T1, Epidermal growth factor receptor (Homo sapiens, UniProt P00533). In words: Inhibition of EGF-induced EGFR phosphorylation at Y1086-residue in human A549 cells at 5 uM preincubated for 2 hrs followed by EGF stimulation for 10 mins by Western blot analysis. The series is classed as cell-based. The essentials:
(§1)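 Cells grown in 6-well plates with 10% FBS to 90% confluence, then serum-starved 24 h. Exposed to a dose range of compound, or to 25 μM reference drug, for 2 h, then stimulated with 50 ng/mL EGF for 10 min at 37 °C. Lysed in RIPA with protease/phosphatase inhibitors. 20 µg protein run on 10% SDS-PAGE, transferred to PVDF, blocked with 5% milk, immunoblotted and detected by ECL.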
For orientation: In western blotting, separated proteins are transferred to a membrane and probed.

Series [3] has as its target T1, Epidermal growth factor receptor. In words: Inhibition of EGFR in human A549 cells assessed as reduction in EGF-induced ERK1/2 phosphorylation at T202/Y204 residues at 5 uM preincubated for 2 hrs followed by EGF stimulation for 10 mins by Western blot analysis. The series is classed as cell-based. The essentials: as §1
Series [4] concerns Epidermal growth factor receptor (Homo sapiens), P00533 [L858R,T790M]. In words: Inhibition of EGFR L858R/T790M double mutant in human NCI-H1975 cells assessed as reduction in EGF-induced ERK1/2 phosphorylation at T202/Y204 residues at 25 uM preincubated for 2 hrs followed by EGF stimulation for 10 mins by Western blot analysis. The series is classed as cell-based. The essentials: as §1

For series [5] the test system is unchanged. The experiment in a line: Inhibition of EGF-induced EGFR L858R/T790M double mutant phosphorylation at Tyr-residue in human NCI-H1975 cells preincubated for 2 hrs followed by EGF stimulation for 10 mins by Western blot analysis. The series is classed as cell-based. In outline:
as §1

Series [6] has the same test system. In words: Inhibition of EGF-induced EGFR L858R/T790M double mutant phosphorylation at Y992-residue in human NCI-H1975 cells preincubated for 2 hrs followed by EGF stimulation for 10 mins by Western blot analysis. It counts as cell-based. The essentials: as §1
In series [7] the target is T1, Epidermal growth factor receptor. The conditions noted are these: A549, at 25 µM.
For series [8], the system named is Epidermal growth factor receptor (Homo sapiens), P00533 [L858R,T790M]. In words: Inhibition of EGFR L858R/T790M double mutant in human NCI-H1975 cells assessed as reduction in EGF-induced Akt phosphorylation at Ser473 residue at 25 uM preincubated for 2 hrs followed by EGF stimulation for 10 mins by Western blot analysis. It counts as cell-based. In outline:
as §1

Series [9] deals with A549. The experiment in a line: Effect on total AKT protein expression in human A549 cells at 1 to 25 uM preincubated for 2 hrs followed by EGF stimulation for 10 mins by Western blot analysis. The series is classed as ADME, cell-based. Particulars: a549, 10 min. The essentials: as §1
The subject of series [10] is Epidermal growth factor receptor (Homo sapiens), P00533 [L858R,T790M]. Particulars: NCI-H1975, at 25 µM.
For series [11], the target named is T1, Epidermal growth factor receptor. In words: Inhibition of EGFR in human A549 cells assessed as reduction in EGF-induced STAT3 phosphorylation at 1 to 25 uM preincubated for 2 hrs followed by EGF stimulation for 10 mins by Western blot analysis. It counts as cell-based. The essentials: as §1
For series [12] the target is unchanged. In words: Inhibition of EGF-induced EGFR phosphorylation at Y992-residue in human A549 cells at 5 uM preincubated for 2 hrs followed by EGF stimulation for 10 mins by Western blot analysis. It counts as cell-based. The essentials: as §1
Series [13] has the same target. Particulars: A549, at 25 µM. The source holds these as a separate data set.
The target is the same in series [14]. The conditions noted are these: A549, at 25 µM. This is another data set of the same source.
The target is the same in series [15]. In words: Inhibition of EGFR in human A549 cells assessed as reduction in EGF-induced Akt phosphorylation at S473 residue at 5 uM preincubated for 2 hrs followed by EGF stimulation for 10 mins by Western blot analysis. The series is classed as cell-based. The essentials: as §1
The subject of series [16] is A549. The experiment in a line: Effect on total EGFR protein expression in human A549 cells at 1 to 25 uM preincubated for 2 hrs followed by EGF stimulation for 10 mins by Western blot analysis. The series is classed as ADME, cell-based. Particulars: a549, 10 min. The essentials:
as §1

Series [17] concerns the target T1, Epidermal growth factor receptor. Particulars: A549, at 25 µM. The source holds these as a separate data set.
The target is the same in series [18]. The conditions noted are these: A549, at 25 µM. This is another data set of the same source.
Series [19] shares this target. The series is classed as cell-based, HEK293.
The test system of series [20] is A549. The experiment in a line: Effect on total ERK1/2 protein expression in human A549 cells at 1 to 25 uM preincubated for 2 hrs followed by EGF stimulation for 10 mins by Western blot analysis. The series is classed as ADME, cell-based. Particulars: a549, 10 min. The essentials:
as §1

Series [21] has as its target T1, Epidermal growth factor receptor. The experiment in a line: Inhibition of EGF-induced EGFR phosphorylation at Tyr-residue in human A549 cells at 5 uM preincubated for 2 hrs followed by EGF stimulation for 10 mins by Western blot analysis. It counts as cell-based. The essentials: as §1
Series [22] deals with Epidermal growth factor receptor (Homo sapiens), P00533 [L858R,T790M]. The experiment in a line: Inhibition of EGF-induced EGFR L858R/T790M double mutant phosphorylation at Y1068-residue in human NCI-H1975 cells preincubated for 2 hrs followed by EGF stimulation for 10 mins by Western blot analysis. It counts as cell-based. The essentials:
as §1

Sequence of Epidermal growth factor receptor (Homo sapiens), P00533 [L858R,T790M] (P00533 whole entry T790M/L858R, looked up): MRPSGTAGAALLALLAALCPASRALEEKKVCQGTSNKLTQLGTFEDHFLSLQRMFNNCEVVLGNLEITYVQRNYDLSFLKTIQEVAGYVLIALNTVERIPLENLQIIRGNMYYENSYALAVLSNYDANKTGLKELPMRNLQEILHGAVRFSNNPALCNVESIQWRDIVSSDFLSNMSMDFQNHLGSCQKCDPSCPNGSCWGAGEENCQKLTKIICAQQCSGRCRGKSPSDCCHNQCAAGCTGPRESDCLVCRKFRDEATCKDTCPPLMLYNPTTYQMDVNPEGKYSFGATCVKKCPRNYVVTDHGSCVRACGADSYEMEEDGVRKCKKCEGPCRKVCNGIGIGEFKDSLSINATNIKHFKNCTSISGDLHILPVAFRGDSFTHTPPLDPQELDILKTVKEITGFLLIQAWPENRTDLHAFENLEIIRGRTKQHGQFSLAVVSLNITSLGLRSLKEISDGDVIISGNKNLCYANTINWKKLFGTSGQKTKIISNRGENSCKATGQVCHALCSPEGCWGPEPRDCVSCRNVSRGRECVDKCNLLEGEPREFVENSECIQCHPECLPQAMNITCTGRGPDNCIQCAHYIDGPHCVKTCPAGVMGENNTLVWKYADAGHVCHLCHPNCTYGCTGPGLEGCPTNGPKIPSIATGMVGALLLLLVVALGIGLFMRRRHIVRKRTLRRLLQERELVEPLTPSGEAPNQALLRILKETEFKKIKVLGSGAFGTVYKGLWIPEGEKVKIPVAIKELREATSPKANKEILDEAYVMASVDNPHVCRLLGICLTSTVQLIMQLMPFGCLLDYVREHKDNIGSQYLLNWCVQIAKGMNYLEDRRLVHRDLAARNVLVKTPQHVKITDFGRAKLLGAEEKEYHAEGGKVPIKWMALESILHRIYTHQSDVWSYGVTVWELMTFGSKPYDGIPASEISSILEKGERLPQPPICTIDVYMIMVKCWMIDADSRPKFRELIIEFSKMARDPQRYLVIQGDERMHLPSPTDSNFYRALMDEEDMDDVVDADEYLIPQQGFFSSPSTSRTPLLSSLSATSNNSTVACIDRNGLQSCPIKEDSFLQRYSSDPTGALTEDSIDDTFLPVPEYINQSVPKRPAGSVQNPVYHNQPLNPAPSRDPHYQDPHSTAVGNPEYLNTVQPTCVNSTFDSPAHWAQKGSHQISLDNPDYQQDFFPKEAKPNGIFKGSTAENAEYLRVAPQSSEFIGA
T1 sequence (P00533 whole entry): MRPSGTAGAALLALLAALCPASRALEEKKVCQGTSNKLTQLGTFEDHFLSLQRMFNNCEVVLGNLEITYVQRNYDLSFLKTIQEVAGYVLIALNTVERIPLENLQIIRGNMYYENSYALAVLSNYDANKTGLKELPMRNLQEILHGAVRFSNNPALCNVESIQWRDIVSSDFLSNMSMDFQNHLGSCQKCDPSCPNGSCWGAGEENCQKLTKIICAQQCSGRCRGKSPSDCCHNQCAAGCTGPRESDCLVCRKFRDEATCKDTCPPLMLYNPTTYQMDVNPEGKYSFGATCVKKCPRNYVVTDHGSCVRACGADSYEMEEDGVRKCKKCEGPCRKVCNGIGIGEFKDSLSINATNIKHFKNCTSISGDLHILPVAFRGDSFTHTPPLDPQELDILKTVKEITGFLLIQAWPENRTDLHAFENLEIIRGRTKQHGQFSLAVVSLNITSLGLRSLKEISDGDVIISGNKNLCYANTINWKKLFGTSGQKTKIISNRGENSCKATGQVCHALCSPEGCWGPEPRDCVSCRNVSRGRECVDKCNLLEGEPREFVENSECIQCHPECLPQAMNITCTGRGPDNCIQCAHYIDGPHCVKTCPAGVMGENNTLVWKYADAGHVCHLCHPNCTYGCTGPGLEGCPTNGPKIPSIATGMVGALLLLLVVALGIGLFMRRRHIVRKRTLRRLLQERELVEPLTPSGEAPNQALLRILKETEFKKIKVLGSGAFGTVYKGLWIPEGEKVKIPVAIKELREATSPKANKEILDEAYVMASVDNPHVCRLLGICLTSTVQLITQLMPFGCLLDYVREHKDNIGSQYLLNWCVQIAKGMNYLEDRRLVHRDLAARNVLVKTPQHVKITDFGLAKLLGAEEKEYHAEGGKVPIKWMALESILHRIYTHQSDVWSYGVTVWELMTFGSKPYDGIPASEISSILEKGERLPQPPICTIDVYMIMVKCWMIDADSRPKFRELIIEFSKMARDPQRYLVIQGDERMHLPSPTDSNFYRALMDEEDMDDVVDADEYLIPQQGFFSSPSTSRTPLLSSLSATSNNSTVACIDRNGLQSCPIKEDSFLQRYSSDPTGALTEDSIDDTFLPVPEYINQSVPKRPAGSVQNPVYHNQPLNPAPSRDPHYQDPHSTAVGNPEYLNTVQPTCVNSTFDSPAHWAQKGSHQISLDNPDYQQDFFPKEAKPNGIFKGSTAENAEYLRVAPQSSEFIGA

As a reminder, the IC50 is the concentration that gives 50% inhibition. A low value points to inhibition by little substance. `C/C=C/c1ccc(Nc2ncnc3cc(OC)c(OCCN4CCOCC4)cc23)cc1`: the IC50 is greater than 100 µM in the series with NCI-H1975, 26.5 µM in the series with A549 [1], 47.1 µM in the series with A-431 and 28.2 µM in the series on SW480.

For the molecule `C/C=C/c1ccc(Nc2ncnc3cc(OCCOC)c(OCCOC)cc23)cc1`, the IC50 in the series on NCI-H1975 was determined as 27.7 µM; in the series with A549 [1] it was 24.7 µM; in the series on A-431 it was 23.9 µM; in the series on SW480, 43.6 µM.

Take `C/C=C/c1ccc(Nc2ncnc3ccc(OCCCN4CCOCC4)cc23)cc1`: the IC50 in the series on NCI-H1975 amounted to 23.9 µM; in the series with A549 [1] it was 17.4 µM; in the series with A-431, 12 µM; in the series with SW480, 10.4 µM.

For `C/C=C/c1ccc(Nc2ncnc3cc4c(cc23)OCCO4)cc1`, the IC50 in the series with NCI-H1975 is greater than 100 µM; in the series with A549 [1], 38.2 µM; in the series on A-431, greater than 100 µM; with SW480 it was 34 µM.

Consider `C/C=C/c1ccc(Nc2ncnc3ccc(OCCN4CCOCC4)cc23)cc1`, for which the IC50 is greater than 100 µM in the series on NCI-H1975, 85.3 µM in the series with A549 [1], 57.7 µM in the series with A-431 and 62.6 µM with SW480.

Regarding `C/C=C/c1ccc(Nc2ncnc3cc(OCCN4CCOCC4)c(OC)cc23)cc1`, the IC50 is greater than 100 µM with NCI-H1975, 37.5 µM in the series with A549 [1], 22.4 µM in the series with A-431 and 27.6 µM in the series on SW480.

For `C/C=C/c1ccc(Nc2ncnc3cc(OCCCN4CCOCC4)c(OCCCN4CCOCC4)cc23)cc1`, the inhibition entry in series [2], in series [3], in series [4], in series [7], in [8] and in series [10] was “Active” each time. For the same molecule, the inhibition result in series [12], in series [13], in [14], in series [15], in [17] and in series [18] was “Active” in each case. For the same molecule, in series [21], the inhibition entry was “Active”. Further, the inhibition result in [5], in series [6] and in series [22] was “Dose-dependent effect” throughout. Also, the Activity result in the series with A549 [9], with A549 [16] and in the series on A549 [20] was “Non-Toxic” each time. For the same molecule, in [11], the inhibition result is “inactive”. Besides, in series [19], inhibition was half-maximal at 0.0207 µM (IC50).

As to `C/C=C/c1ccc(Nc2ncnc3cc(OCCCN4CCOCC4)c(OC)cc23)cc1`, the IC50 in the series on NCI-H1975 is 10.8 µM; in the series on A549 [1] it was 10.3 µM; in the series with A-431 it was 6.34 µM; in the series with SW480, 11.6 µM.

As for `C/C=C/c1ccc(Nc2ncnc3cc(OC)c(OCCCN4CCOCC4)cc23)cc1`, the IC50 is 38.9 µM in the series with NCI-H1975, 10.3 µM in the series with A549 [1], 13.9 µM in the series on A-431 and 14.7 µM with SW480.

The molecule `CS(=O)(=O)CCNCc1ccc(-c2ccc3ncnc(Nc4ccc(OCc5cccc(F)c5)c(Cl)c4)c3c2)o1` [LAPATINIB] yielded an IC50 with NCI-H1975 of 9.08 µM. This lies in the single-digit micromolar range.

Regarding `C/C=C/c1ccc(Nc2ncnc3ccc(-c4ccc(CNCCS(C)(=O)=O)o4)cc23)cc1`, the IC50 is greater than 100 µM in the series with NCI-H1975, 84.5 µM in the series with A549 [1], 37.6 µM in the series on A-431 and 56.3 µM with SW480.

Consider `C/C=C/c1ccc(Nc2ncnc3cc(OCc4ccccc4)c(OCc4ccccc4)cc23)cc1`, for which the IC50 in the series on NCI-H1975 is 44.1 µM; with A549 [1], 36.5 µM; in the series on A-431, 28.1 µM; in the series on SW480 it was 37 µM.
